# Compound activity deposited in PubChem BioAssay by several laboratories.
# Shown are actives, neighbours in structure and some others; about 2.6% of the full set was active somewhere.
# FGF22 binding – binders of recombinant human FGF22 by thermal shift | 340,000 compounds, 1.5% hits | activity (Tm shift, normalised), % at 9.99 µM | Q9HCT0 | SYPRO orange fluorescence; percent of sucrose octasulfate shift, DMSO zero;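 active means mean Tm shift, scaled 0 neutral to 100 positive control, at about 1.3% or above, every replicate too, limit read from the data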
# SIRT5 inh – inhibitors of human sirtuin-5 desuccinylase; Purified SirT5, succinyl-peptide AMC, trypsin-coupled fluorescence; inhibition, % at 15 µM; 330,000 compounds, 1.1% hits; AID 652115; in the data active means inhibition above about 15%
# Casp6 inh – blocks human caspase-6 cleavage activity | 350,000 compounds, 0.53% hits | purified caspase-6, Z-VEID-R110 cleavage fluorescence | inhibition, % at 12.5 µM;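 active means mean inhibition across replicates at least about 35%, with every replicate also reaching that limit, limit read from the data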;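 further: 0% = median of neutral control wells and 100% = no fluorescence left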
# Target sequence (P55212 24-179 limits assumed): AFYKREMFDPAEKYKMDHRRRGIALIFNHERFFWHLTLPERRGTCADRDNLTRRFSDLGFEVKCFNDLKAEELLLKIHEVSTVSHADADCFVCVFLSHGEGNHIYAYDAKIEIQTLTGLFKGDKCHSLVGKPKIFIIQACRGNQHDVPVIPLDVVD
# Target sequence (P55212 194-293 limits assumed): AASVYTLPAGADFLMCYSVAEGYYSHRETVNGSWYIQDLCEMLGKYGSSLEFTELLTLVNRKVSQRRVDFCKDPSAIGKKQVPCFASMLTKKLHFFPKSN
# NSD2 inh – inhibitors of human histone methyltransferase NSD2 | inhibition, % at 12.5 µM | 310,000 compounds, 0.54% hits | NSD2 peptide methylation, AlphaScreen, 120 min; in the data active means inhibition above about 50%
# UCH37 inh – human UCH37 deubiquitinating enzyme inhibition; Q9Y5K5; purified proteasome/UCH37, Ub-AMC cleavage fluorescence; inhibition, % (no concentration beside the values); 330,000 compounds, 0.33% hits;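 active means mean inhibition over replicate wells above about 20%, limit read from the data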;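 further: 0% = compound-free wells with enzyme and 100% = wells lacking proteasome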
# Target sequence (Q9Y5K5 whole entry, looked up): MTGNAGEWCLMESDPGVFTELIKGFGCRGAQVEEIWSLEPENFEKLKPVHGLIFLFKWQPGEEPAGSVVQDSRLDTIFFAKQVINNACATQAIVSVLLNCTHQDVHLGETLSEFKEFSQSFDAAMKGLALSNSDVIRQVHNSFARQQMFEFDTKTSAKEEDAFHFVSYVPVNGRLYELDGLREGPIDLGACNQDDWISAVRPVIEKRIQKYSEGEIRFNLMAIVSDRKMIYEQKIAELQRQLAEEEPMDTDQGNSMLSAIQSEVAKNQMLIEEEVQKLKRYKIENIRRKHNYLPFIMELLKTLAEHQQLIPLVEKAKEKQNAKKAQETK
#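 Reagent: Ub-AMC substrate; assay system: Proteasome-associated human UCH37 deubiquitinase; controls: no-proteasome and no-compound wells; read-out: % inhibition of Ub-AMC cleavage fluorescence; timing: 30 min preincubation with enzyme, 25 min cleavage at room temperature; signal: AMC fluorescence from Ub-AMC cleavage, excitation 355 nm, emission 460 nm; buffer or medium: Tris-HCl pH 7.4 plus ovalbumin, ATP-MgCl2, DTT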
# Starred values were filed as active, the others as inactive; x = no result shown; ! = a repeat was not active.
SMILES,FGF22 binding,SIRT5 inh,Casp6 inh,NSD2 inh,UCH37 inh
COc1ccccc1NC(=O)N1CCCCN2[C@H](C1)[C@@H](c1ccc(-c3cccc(F)c3)cc1)[C@@H]2CO,-1,10,-1,x,x
COc1ccc(C(=O)C(C)OC(=O)c2nc3nccc(C)n3n2)cc1 (configuration not stated),0,9,91*,-1,2
COc1ccc2c3c([nH]c2c1)[C@@H](CO)N(C(=O)c1ccccc1)CC31CN(C(=O)CC2CC2)C1,0,7,4,x,x
C[C@@H]1CN([C@@H](C)CO)C(=O)c2cc(NS(=O)(=O)c3cccs3)ccc2O[C@@H]1CN(C)CC1CC1,0,-1,-12,x,x
O=C(Cc1ccccc1)N1CCN(C(=O)c2ccc([N+](=O)[O-])cc2)CC1,45*,0,4,1,2
O=C(/C=C1\OCc2ccccc21)OCc1ccccc1,0,15*,17,3,x
O=C(N[C@@H]1CC[C@@H](CCNS(=O)(=O)c2ccccc2Cl)O[C@H]1CO)c1ccc(F)cc1,0,4,4,x,x
CC(C)c1ccc(CNC(=O)C(=O)Nc2nccs2)cc1,43*,5,-3,-2,-7
O=C(O)CC1SC(=NN=C2CCCCCCC2)N(c2ccccc2)C1=O (configuration not stated),x,x,x,x,2
O=C(Cn1c(=O)oc2ccccc21)Nc1cccc(Cl)c1,0,28*,2,-3,x
C/C=C/c1ccc2c(c1)O[C@@H](CN(C)Cc1ccccn1)[C@H](C)CN([C@H](C)CO)S2(=O)=O,0,-2,-1,x,x
O=C(CCCCCCCCC(=O)N/N=C/c1ccco1)N/N=C/c1ccco1,43*,-1,0,0,x
CC(C)NC(=O)Nc1ccc2c(c1)C(=O)N([C@H](C)CO)C[C@H](C)[C@@H](CN(C)S(=O)(=O)c1ccccc1)OCCCC[C@H](C)O2,1,1,40*,x,x
COc1cccc(=O)c2c(C)n(CC(=O)c3ccccc3)c(C)c12,44*,3,-3,0,2
CCC(=O)N(C)C[C@H]1Oc2ncc(C#CC3(O)CCCC3)cc2C(=O)N([C@@H](C)CO)C[C@H]1C,0,-2.7*,-3,x,x
CC(/C=C1\SC(=S)N(CCC(=O)Nc2ccccc2O)C1=O)=C\c1ccccc1,0,-2,1,-1,6
O=C(O)c1ccc(CNCc2cccc(Cl)c2)cc1,0,21*,0,0,1
O=C(O)C1CSC(c2ccco2)N1 (configuration not stated),x,16*,86*,38,x
N#Cc1c(SCC(=O)Nc2ccc(C(F)(F)F)cc2)sc2c(O)cc(=O)[nH]c12,1,2,41*,x,3
CCOC(=O)C1Nc2ccc(C(=O)O)cc2C2C=CCC12 (configuration not stated),0,14,23,100*,x
C/C(C=NNc1nc(N2CCCCC2)nc(N2CCCCC2)n1)=C\c1ccccc1,x,x,x,x,5
COc1ccccc1CCc1nnc(CCC(=O)NCC(C)Oc2cccnc2)o1 (configuration not stated),0,-3,1,3,0
CC(=NNC(=O)c1cccc(S(=O)(=O)N2CCOCC2)c1)c1ccc(C#N)cc1,x,x,x,x,3
O=C(Nc1ccc2cn[nH]c2c1)c1c(Cl)cccc1Cl,x,x,x,16,2
O=C(/C=C/c1ccco1)NC(=S)Nc1cccc(C(=O)O)c1,1,22*,36*,40,7
SMILES,FGF22 binding,SIRT5 inh,Casp6 inh,NSD2 inh,UCH37 inh
CC(C)CC(NC(=O)CC12CC3CC(CC(C3)C1)C2)C(=O)NC1=NCCS1 (configuration not stated),43*,-3,0,-2,-1
C[C@H]1CN([C@@H](C)CO)S(=O)(=O)c2ccc(C#CC3(O)CCCC3)cc2O[C@@H]1CN(C)C(=O)Cc1ccccc1,0,-3,0,x,x
Cn1cc(CN(CCO)Cc2cccs2)c(-c2ccccc2F)n1,43*,-2,2,8,-1
COc1ccc(OCCNS(=O)(=O)c2cccc([N+](=O)[O-])c2)cc1,43*,-9,0,0,x
CO[C@@H]1CN(C)C(=O)c2cc(NC(=O)CC(F)(F)F)ccc2OC[C@H](C)N(C(C)=O)C[C@H]1C,x,2,2,x,x
O=S(=O)(N[C@H]1CC[C@@H](CCn2cc(-c3ccccn3)nn2)O[C@@H]1CO)c1cccc(F)c1,0,0,-1,x,x
C/C=C/C=NNC(=O)c1ccncc1,x,x,x,x,1
CC(C)(C)N1C(=O)[C@H]2[C@@H](c3ccc(Br)cc3)N3C(=O)N(c4ccccc4)C(=O)[C@@]3(Cc3ccccc3)[C@H]2C1=O,0,x,2,x,27*
C[C@H]1CN([C@@H](C)CO)S(=O)(=O)c2ccc(C#CC(C)(C)O)cc2O[C@@H]1CN(C)C(=O)CN(C)C,0,-5,-1,x,x
CC(C)(O)C#Cc1cccc(-c2nc(C(=O)NCCCN3CCOCC3)cc3c2[C@@H](CCO)N(S(=O)C(C)(C)C)C3)c1 (some centres not stated),0,2,-2,x,x
CC(=O)n1cc(C=NNC(=O)c2cccc(O)c2)c2ccccc21,x,x,x,x,0
C[C@@H]1CN([C@H](C)CO)C(=O)Cc2cc(NC(=O)Cc3ccccc3)ccc2O[C@@H]1CN(C)Cc1ccc(C(F)(F)F)cc1,-1,16*,1,x,x
COc1cc(-c2nc(-c3cccc(C(F)(F)F)c3)no2)cc(OC)c1OC,x,x,x,x,-1
CN1CCN(NC(=O)Nc2ccc(F)cc2)CC1,0,-2,48*,x,4
COCCNC(=O)C[C@H]1C[C@@H]2c3cc(NC(=O)NC4CCCC4)ccc3O[C@@H]2[C@H](CO)O1,0,-8,4,x,x
Cc1ccc(-c2n[nH]c(=S)n2N=Cc2c(C)nn(-c3ccccc3)c2C)cc1,x,x,x,x,0
Cc1noc(C)c1S(=O)(=O)N(C)C[C@@H]1OCCCC[C@@H](C)Oc2ccc(NS(=O)(=O)c3cccs3)cc2C(=O)N([C@@H](C)CO)C[C@@H]1C,0,-2,2,x,x
O=C(C1CCCC1)N1C[C@@H]2N[C@H](C1)C2c1ccc(-c2ccccc2F)cc1 (some centres not stated),x,25*!,2,x,x
O=C(Nc1ncccc1Cl)c1cc2ccccc2o1,0,20*,0,-3,-2
Cc1ccoc1C(=O)NCCNC(=O)c1occc1C,0,-6,3,-2,0
O=C1OC(c2cccs2)=N/C1=C/c1ccc(-c2cccc(C(=O)O)c2)o1,9.4*,12,27,31,-6
COC1=C(Nc2ccccc2)C(=O)C(OC)=C(Nc2ccccc2)C1=O,44*,x,5,-2,7
